# Measured values taken from ChEMBL document CHEMBL4130552, “Design, synthesis and biological evaluation of novel benzimidazole amidines as potent multi-target inhibitors for the treatment of non-small cell lung cancer” (Eur J Med Chem, 2018).
# The source made the active and inactive calls. No cut-off for these calls is given here.
# System: A549
# Assay: Antiproliferative activity against human A549 cells after 72 hrs by MTT assay
# Type: functional, cell-based
# Settings: A549, 72 h
# Outline: (§1)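 Cells seeded at 5000/well on day 0 in medium with 10% FBS, 2 mM L-glutamine, penicillin/streptomycin, 37 °C, 5% CO2. Compounds added at five 10-fold dilutions with DMSO ≤0.1%, then 72 h exposure. MTT absorbance converted to percentage growth versus untreated wells. IC50 by linear regression between bracketing concentrations. Quadruplicate points, three independent experiments.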
row,Structure (SMILES),IC50
1,N=C(N)c1ccc2[nH]c(-c3ccc(OCc4cn(-c5ccc(C(F)(F)F)cc5)nn4)cc3)nc2c1,0.84 µM
2,Clc1ccc(-n2cc(COc3ccc(-c4nc5ccccc5[nH]4)cc3)nn2)cc1,7.96 µM
3,N=C(N)c1ccc2[nH]c(-c3ccc(OCc4cn(-c5ccc(I)cc5)nn4)cc3)nc2c1,0.45 µM
4,N=C(N)c1ccc2[nH]c(-c3ccc(OCc4cn(-c5ccccc5)nn4)cc3)nc2c1,53.3 µM
5,CC(C)NC(=N)c1ccc2[nH]c(-c3ccc(OCc4cn(-c5ccccc5)nn4)cc3)nc2c1,> 100 µM
6,O=c1[nH]cc(F)c(=O)[nH]1 [FLUOROURACIL],2.8 µM
7,CC(C)NC(=N)c1ccc2[nH]c(-c3cn(-c4ccc(Cl)cc4)nn3)nc2c1,27.1 µM
8,CC(C)NC(=N)c1ccc2[nH]c(-c3ccc(OCc4cn(Cc5ccc(Cl)cc5)nn4)cc3)nc2c1,4.98 µM
9,Fc1ccc(-n2cc(COc3ccc(-c4nc5cc(C6=NCCN6)ccc5[nH]4)cc3)nn2)cc1,> 100 µM
10,Clc1ccc(-n2cc(-c3nc4cc(C5=NCCN5)ccc4[nH]3)nn2)cc1,3.86 µM
11,N=C(N)c1ccc2[nH]c(-c3ccc(OCc4cn(Cc5ccccc5)nn4)cc3)nc2c1,9.47 µM
12,CC(C)NC(=N)c1ccc2[nH]c(-c3ccc(OCc4cn(-c5ccc(C(F)(F)F)cc5)nn4)cc3)nc2c1,85.8 µM
13,Cl.c1ccc(Cn2cc(COc3ccc(-c4nc5cc(C6=NCCN6)ccc5[nH]4)cc3)nn2)cc1,0.07 µM
14,CC(C)NC(=N)c1ccc2[nH]c(-c3ccc(OCc4cn(Cc5ccccc5)nn4)cc3)nc2c1,6.18 µM

# System: CFPAC-1
# Assay: Antiproliferative activity against human CFPAC-1 cells after 72 hrs by MTT assay
# Type: functional, cell-based
# Settings: CFPAC-1, 72 h
# Outline: as §1
row,Structure (SMILES),IC50
1,N=C(N)c1ccc2[nH]c(-c3ccc(OCc4cn(-c5ccc(C(F)(F)F)cc5)nn4)cc3)nc2c1,2.09 µM
2,Clc1ccc(-n2cc(COc3ccc(-c4nc5ccccc5[nH]4)cc3)nn2)cc1,> 100 µM
3,N=C(N)c1ccc2[nH]c(-c3ccc(OCc4cn(-c5ccc(I)cc5)nn4)cc3)nc2c1,21.5 µM
4,N=C(N)c1ccc2[nH]c(-c3ccc(OCc4cn(-c5ccccc5)nn4)cc3)nc2c1,29.9 µM
5,CC(C)NC(=N)c1ccc2[nH]c(-c3ccc(OCc4cn(-c5ccccc5)nn4)cc3)nc2c1,> 100 µM
6,CC(C)NC(=N)c1ccc2[nH]c(-c3cn(-c4ccc(Cl)cc4)nn3)nc2c1,16 µM
7,CC(C)NC(=N)c1ccc2[nH]c(-c3ccc(OCc4cn(Cc5ccc(Cl)cc5)nn4)cc3)nc2c1,> 100 µM
8,Fc1ccc(-n2cc(COc3ccc(-c4nc5cc(C6=NCCN6)ccc5[nH]4)cc3)nn2)cc1,> 100 µM
9,Clc1ccc(-n2cc(-c3nc4cc(C5=NCCN5)ccc4[nH]3)nn2)cc1,0.83 µM
10,N=C(N)c1ccc2[nH]c(-c3ccc(OCc4cn(Cc5ccccc5)nn4)cc3)nc2c1,34.4 µM
11,CC(C)NC(=N)c1ccc2[nH]c(-c3ccc(OCc4cn(-c5ccc(C(F)(F)F)cc5)nn4)cc3)nc2c1,> 100 µM
12,Cl.c1ccc(Cn2cc(COc3ccc(-c4nc5cc(C6=NCCN6)ccc5[nH]4)cc3)nn2)cc1,29.2 µM
13,CC(C)NC(=N)c1ccc2[nH]c(-c3ccc(OCc4cn(Cc5ccccc5)nn4)cc3)nc2c1,> 100 µM

# System: A549
# Assay: Downregulation of TGM2 protein expression in human A549 cells at 2 times antiproliferative IC50 after 48 hrs by Western blot method
# Type: functional, cell-based
# Settings: not given
# Outline: (§2)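 Lysis in RIPA buffer (20 mM Tris-HCl pH 7.5, 150 mM NaCl, EDTA, EGTA, 1% NP-40, 1% deoxycholate, protease inhibitors). Blocking 1 h in 4% BSA/TBST, primary antibody overnight at 4 °C, HRP secondary 1 h, chemiluminescence. Densitometry normalised to alpha-tubulin; two independent experiments.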
row,Structure (SMILES),Activity
1,Cl.c1ccc(Cn2cc(COc3ccc(-c4nc5cc(C6=NCCN6)ccc5[nH]4)cc3)nn2)cc1,Active

# System: HeLa
# Assay: Antiproliferative activity against human HeLa cells after 72 hrs by MTT assay
# Type: functional, cell-based
# Settings: not given
# Outline: as §1
row,Structure (SMILES),IC50
1,N=C(N)c1ccc2[nH]c(-c3ccc(OCc4cn(-c5ccc(C(F)(F)F)cc5)nn4)cc3)nc2c1,0.32 µM
2,Clc1ccc(-n2cc(COc3ccc(-c4nc5ccccc5[nH]4)cc3)nn2)cc1,> 100 µM
3,N=C(N)c1ccc2[nH]c(-c3ccc(OCc4cn(-c5ccc(I)cc5)nn4)cc3)nc2c1,6.45 µM
4,N=C(N)c1ccc2[nH]c(-c3ccc(OCc4cn(-c5ccccc5)nn4)cc3)nc2c1,18.8 µM
5,CC(C)NC(=N)c1ccc2[nH]c(-c3ccc(OCc4cn(-c5ccccc5)nn4)cc3)nc2c1,16.6 µM
6,CC(C)NC(=N)c1ccc2[nH]c(-c3cn(-c4ccc(Cl)cc4)nn3)nc2c1,0.85 µM
7,CC(C)NC(=N)c1ccc2[nH]c(-c3ccc(OCc4cn(Cc5ccc(Cl)cc5)nn4)cc3)nc2c1,> 100 µM
8,Fc1ccc(-n2cc(COc3ccc(-c4nc5cc(C6=NCCN6)ccc5[nH]4)cc3)nn2)cc1,0.98 µM
9,Clc1ccc(-n2cc(-c3nc4cc(C5=NCCN5)ccc4[nH]3)nn2)cc1,0.69 µM
10,N=C(N)c1ccc2[nH]c(-c3ccc(OCc4cn(Cc5ccccc5)nn4)cc3)nc2c1,13.7 µM
11,CC(C)NC(=N)c1ccc2[nH]c(-c3ccc(OCc4cn(-c5ccc(C(F)(F)F)cc5)nn4)cc3)nc2c1,13.7 µM
12,Cl.c1ccc(Cn2cc(COc3ccc(-c4nc5cc(C6=NCCN6)ccc5[nH]4)cc3)nn2)cc1,6.67 µM
13,CC(C)NC(=N)c1ccc2[nH]c(-c3ccc(OCc4cn(Cc5ccccc5)nn4)cc3)nc2c1,8.8 µM

# System: A549
# Assay: Induction of apoptosis in human A549 cells assessed as late apoptotic cells at 2 times antiproliferative IC50 after 48 hrs by Annexin V-FITC/propidium iodide staining based fluorescence microscopic method (reference value: 0%)
# Type: functional
# Settings: not given
row,Structure (SMILES),Activity
1,Cl.c1ccc(Cn2cc(COc3ccc(-c4nc5cc(C6=NCCN6)ccc5[nH]4)cc3)nn2)cc1,16.37%

# System: A549
# Assay: Induction of apoptosis in human A549 cells assessed as early apoptotic cells at 2 times antiproliferative IC50 after 48 hrs by Annexin V-FITC/propidium iodide staining based fluorescence microscopic method (reference value: 0.52%)
# Type: functional
# Settings: not given
row,Structure (SMILES),Activity
1,Cl.c1ccc(Cn2cc(COc3ccc(-c4nc5cc(C6=NCCN6)ccc5[nH]4)cc3)nn2)cc1,27.49%

# Molecular target: Cellular tumor antigen p53 (Homo sapiens) (UniProt P04637)
# Assay: Inhibition of p53 phosphorylation at Ser-15 residue in human A549 cells at 2 times antiproliferative IC50 after 48 hrs by Western blot method
# Type: cell-based
# Settings: not given
# Outline: as §2
# Cellular tumor antigen p53 (Homo sapiens), sequence (P04637 whole entry, looked up): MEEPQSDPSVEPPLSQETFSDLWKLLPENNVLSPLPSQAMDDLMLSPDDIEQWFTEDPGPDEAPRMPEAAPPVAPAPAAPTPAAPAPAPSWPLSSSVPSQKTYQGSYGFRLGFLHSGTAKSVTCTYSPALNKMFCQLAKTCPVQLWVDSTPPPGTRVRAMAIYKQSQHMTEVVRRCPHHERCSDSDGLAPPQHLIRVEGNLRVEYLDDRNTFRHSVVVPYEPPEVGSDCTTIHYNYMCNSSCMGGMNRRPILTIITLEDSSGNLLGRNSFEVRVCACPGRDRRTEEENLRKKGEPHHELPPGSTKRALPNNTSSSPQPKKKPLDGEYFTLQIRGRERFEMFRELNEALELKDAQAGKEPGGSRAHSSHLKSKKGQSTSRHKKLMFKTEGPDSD
row,Structure (SMILES),inhibition
1,Cl.c1ccc(Cn2cc(COc3ccc(-c4nc5cc(C6=NCCN6)ccc5[nH]4)cc3)nn2)cc1,Active

# System: A549
# Assay: Downregulation of CDK9/CyclinT1 protein expression in human A549 cells at 2 times antiproliferative IC50 after 48 hrs by Western blot method
# Type: functional, cell-based
# Settings: not given
# Outline: as §2
row,Structure (SMILES),Activity
1,Cl.c1ccc(Cn2cc(COc3ccc(-c4nc5cc(C6=NCCN6)ccc5[nH]4)cc3)nn2)cc1,Active

# System: WI-38
# Assay: Antiproliferative activity against human WI38 cells after 72 hrs by MTT assay
# Type: cell-based
# Settings: WI-38, 72 h
# Outline: as §1
row,Structure (SMILES),IC50
1,N=C(N)c1ccc2[nH]c(-c3ccc(OCc4cn(-c5ccc(C(F)(F)F)cc5)nn4)cc3)nc2c1,0.52 µM
2,Clc1ccc(-n2cc(COc3ccc(-c4nc5ccccc5[nH]4)cc3)nn2)cc1,1.11 µM
3,N=C(N)c1ccc2[nH]c(-c3ccc(OCc4cn(-c5ccc(I)cc5)nn4)cc3)nc2c1,0.62 µM
4,N=C(N)c1ccc2[nH]c(-c3ccc(OCc4cn(-c5ccccc5)nn4)cc3)nc2c1,8.08 µM
5,CC(C)NC(=N)c1ccc2[nH]c(-c3ccc(OCc4cn(-c5ccccc5)nn4)cc3)nc2c1,0.99 µM
6,CC(C)NC(=N)c1ccc2[nH]c(-c3cn(-c4ccc(Cl)cc4)nn3)nc2c1,6.85 µM
7,CC(C)NC(=N)c1ccc2[nH]c(-c3ccc(OCc4cn(Cc5ccc(Cl)cc5)nn4)cc3)nc2c1,0.7 µM
8,Fc1ccc(-n2cc(COc3ccc(-c4nc5cc(C6=NCCN6)ccc5[nH]4)cc3)nn2)cc1,0.09 µM
9,Clc1ccc(-n2cc(-c3nc4cc(C5=NCCN5)ccc4[nH]3)nn2)cc1,2.72 µM
10,N=C(N)c1ccc2[nH]c(-c3ccc(OCc4cn(Cc5ccccc5)nn4)cc3)nc2c1,0.89 µM
11,CC(C)NC(=N)c1ccc2[nH]c(-c3ccc(OCc4cn(-c5ccc(C(F)(F)F)cc5)nn4)cc3)nc2c1,0.32 µM
12,Cl.c1ccc(Cn2cc(COc3ccc(-c4nc5cc(C6=NCCN6)ccc5[nH]4)cc3)nn2)cc1,6.89 µM
13,CC(C)NC(=N)c1ccc2[nH]c(-c3ccc(OCc4cn(Cc5ccccc5)nn4)cc3)nc2c1,65.4 µM

# System: A549
# Assay: Induction of apoptosis in human A549 cells assessed as viable cells at 2 times antiproliferative IC50 after 48 hrs by Annexin V-FITC/propidium iodide staining based fluorescence microscopic method (reference value: 99.48%)
# Type: functional
# Settings: not given
row,Structure (SMILES),Activity
1,Cl.c1ccc(Cn2cc(COc3ccc(-c4nc5cc(C6=NCCN6)ccc5[nH]4)cc3)nn2)cc1,49.71%

# System: SW-620
# Assay: Antiproliferative activity against human SW620 cells after 72 hrs by MTT assay
# Type: functional, cell-based
# Settings: SW-620, 72 h
# Outline: as §1
row,Structure (SMILES),IC50
1,N=C(N)c1ccc2[nH]c(-c3ccc(OCc4cn(-c5ccc(C(F)(F)F)cc5)nn4)cc3)nc2c1,0.36 µM
2,Clc1ccc(-n2cc(COc3ccc(-c4nc5ccccc5[nH]4)cc3)nn2)cc1,99.3 µM
3,N=C(N)c1ccc2[nH]c(-c3ccc(OCc4cn(-c5ccc(I)cc5)nn4)cc3)nc2c1,0.95 µM
4,N=C(N)c1ccc2[nH]c(-c3ccc(OCc4cn(-c5ccccc5)nn4)cc3)nc2c1,31.5 µM
5,CC(C)NC(=N)c1ccc2[nH]c(-c3ccc(OCc4cn(-c5ccccc5)nn4)cc3)nc2c1,62.1 µM
6,CC(C)NC(=N)c1ccc2[nH]c(-c3cn(-c4ccc(Cl)cc4)nn3)nc2c1,32.5 µM
7,CC(C)NC(=N)c1ccc2[nH]c(-c3ccc(OCc4cn(Cc5ccc(Cl)cc5)nn4)cc3)nc2c1,36.5 µM
8,Fc1ccc(-n2cc(COc3ccc(-c4nc5cc(C6=NCCN6)ccc5[nH]4)cc3)nn2)cc1,2.31 µM
9,Clc1ccc(-n2cc(-c3nc4cc(C5=NCCN5)ccc4[nH]3)nn2)cc1,1.67 µM
10,N=C(N)c1ccc2[nH]c(-c3ccc(OCc4cn(Cc5ccccc5)nn4)cc3)nc2c1,30.9 µM
11,CC(C)NC(=N)c1ccc2[nH]c(-c3ccc(OCc4cn(-c5ccc(C(F)(F)F)cc5)nn4)cc3)nc2c1,50.1 µM
12,Cl.c1ccc(Cn2cc(COc3ccc(-c4nc5cc(C6=NCCN6)ccc5[nH]4)cc3)nn2)cc1,28.1 µM
13,CC(C)NC(=N)c1ccc2[nH]c(-c3ccc(OCc4cn(Cc5ccccc5)nn4)cc3)nc2c1,58.6 µM

# System: A549
# Assay: Downregulation of PDE5 protein expression in human A549 cells at 2 times antiproliferative IC50 after 48 hrs by Western blot method
# Type: functional, cell-based
# Settings: not given
# Outline: as §2
row,Structure (SMILES),Activity
1,Cl.c1ccc(Cn2cc(COc3ccc(-c4nc5cc(C6=NCCN6)ccc5[nH]4)cc3)nn2)cc1,Active

# Molecular target: MAP kinase p38 (Homo sapiens, UniProt O15264+Q15759+Q16539+P53778)
# Assay: Inhibition of p38 phosphorylation at Thr180/Tyr182 residues in human A549 cells at 2 times antiproliferative IC50 after 48 hrs by Western blot method
# Type: cell-based
# Settings: not given
# Outline: as §2
row,Structure (SMILES),inhibition
1,Cl.c1ccc(Cn2cc(COc3ccc(-c4nc5cc(C6=NCCN6)ccc5[nH]4)cc3)nn2)cc1,Active

# System: A549
# Assay: Induction of apoptosis in human A549 cells assessed as necrotic cells at 2 times antiproliferative IC50 after 48 hrs by Annexin V-FITC/propidium iodide staining based fluorescence microscopic method (reference value: 0%)
# Type: functional
# Settings: not given
row,Structure (SMILES),Activity
1,Cl.c1ccc(Cn2cc(COc3ccc(-c4nc5cc(C6=NCCN6)ccc5[nH]4)cc3)nn2)cc1,6.43%
